Laboratory results published in ChEMBL document CHEMBL3098105, “7,7'-Diazaindirubin--a small molecule inhibitor of casein kinase 2 in vitro and in cells” (Bioorg Med Chem, 2014).

Experiments:
NCI-H460 = assay: Antiproliferative activity against human NCI-H460 cells after 3 days by sulforhodamine B assay; format: functional; details: NCI-H460, 72 h
Outline: (§1)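 Tested in the NCI 60 cell line panel. GI50 is the concentration giving 50% inhibition of cell growth, and values are the mean of two series of tests.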

[1] = biological target: Tyrosine-protein kinase Fer (Homo sapiens) (UniProt P16591); assay: Inhibition of human Fer assessed as residual activity at 1 uM relative to control
[2] = biological target: CDK7/Cyclin H/MNAT1 (Homo sapiens) (UniProt P51946+P50613+P51948); assay: Inhibition of human CDK7/cyclinH/MAT1 assessed as residual activity at 1 uM relative to control; format: protein-complex assay
[3] = biological target: Ephrin type-A receptor 8 (Homo sapiens) (UniProt P29322); assay: Inhibition of human EphA8 assessed as residual activity at 1 uM relative to control
MCF7 = assay: Cell cycle arrest in human MCF7 cells assessed as accumulation at G2/M phase at 0.25 uM after 24 hrs using propidium iodide staining by FACS analysis (reference value: 22.13%); format: functional
BT-549 = assay: Antiproliferative activity against human BT549 cells after 3 days by sulforhodamine B assay; format: functional; details: BT-549, 72 h; outline: as §1
[4] = Antiproliferative activity against human UO31 cells after 3 days by sulforhodamine B assay; format: functional; details: UO-31, 72 h
MDA-MB-468 = assay: Antiproliferative activity against human MDA-MB-468 cells after 3 days by sulforhodamine B assay; format: functional; details: MDA-MB-468, 72 h; outline: as §1
[5] = biological target: Tyrosine-protein kinase JAK3 (Homo sapiens) (UniProt P52333); assay: Inhibition of human JAK3 assessed as residual activity at 1 uM relative to control
[6] = biological target: Homeodomain-interacting protein kinase 3 (Homo sapiens) (UniProt Q9H422); assay: Inhibition of human HIPK3 assessed as residual activity at 1 uM relative to control
[7] = biological target: T1, Aurora kinase A (Homo sapiens) (UniProt O14965); assay: Inhibition of Aurora-A (unknown origin) assessed as residual activity at 10 uM relative to control
T1 sequence (whole entry): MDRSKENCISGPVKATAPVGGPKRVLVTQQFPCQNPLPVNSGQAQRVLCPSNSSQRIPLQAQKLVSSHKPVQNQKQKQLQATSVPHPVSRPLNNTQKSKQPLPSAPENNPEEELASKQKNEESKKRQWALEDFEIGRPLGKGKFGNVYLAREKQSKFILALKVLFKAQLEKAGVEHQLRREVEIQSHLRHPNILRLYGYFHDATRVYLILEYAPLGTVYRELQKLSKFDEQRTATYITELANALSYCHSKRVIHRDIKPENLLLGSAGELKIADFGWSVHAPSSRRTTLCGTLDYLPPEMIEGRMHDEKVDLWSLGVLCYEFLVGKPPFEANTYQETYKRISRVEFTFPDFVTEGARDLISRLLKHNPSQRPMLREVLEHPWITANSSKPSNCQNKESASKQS

[8] = biological target: Myotonin-protein kinase (Homo sapiens) (UniProt Q09013); assay: Inhibition of human DMPK assessed as residual activity at 1 uM relative to control
[9] = biological target: Tyrosine-protein kinase Blk (Mus musculus) (UniProt P16277); assay: Inhibition of mouse Blk assessed as residual activity at 1 uM relative to control
[10] = biological target: Tyrosine-protein kinase ABL1 (Homo sapiens) (UniProt P00519); assay: Inhibition of ABL1 (unknown origin) assessed as residual activity at 10 uM relative to control
[11] = biological target: Serine/threonine-protein kinase pim-2 (Homo sapiens) (UniProt Q9P1W9); assay: Inhibition of human Pim-2 assessed as residual activity at 1 uM relative to control
[12] = biological target: Serine/threonine-protein kinase N2 (Homo sapiens) (UniProt Q16513); assay: Inhibition of human PRK2 assessed as residual activity at 1 uM relative to control
[13] = biological target: Glycogen synthase kinase-3 beta (Homo sapiens) (UniProt P49841); assay: Inhibition of GSK3-beta (unknown origin) assessed as residual activity at 1 uM relative to control
[14] = biological target: Tyrosine-protein kinase Fgr (Homo sapiens) (UniProt P09769); assay: Inhibition of FGR (unknown origin) assessed as residual activity at 10 uM relative to control
[15] = biological target: Cyclin-dependent kinase 5/CDK5 activator 1 (Homo sapiens) (UniProt Q00535+Q15078); assay: Inhibition of human CDK5/p35 assessed as residual activity at 1 uM relative to control; format: protein-complex assay
[16] = biological target: Death-associated protein kinase 3 (Homo sapiens) (UniProt O43293); assay: Inhibition of human ZIPK assessed as residual activity at 1 uM relative to control
[17] = biological target: Ephrin type-A receptor 5 (Homo sapiens) (UniProt P54756); assay: Inhibition of human EphA5 assessed as residual activity at 1 uM relative to control
[18] = biological target: Serine/threonine-protein kinase PAK 3 (Homo sapiens) (UniProt O75914); assay: Inhibition of human PAK3 assessed as residual activity at 1 uM relative to control
[19] = biological target: Aurora kinase B (Homo sapiens) (UniProt Q96GD4); assay: Inhibition of Aurora-B (unknown origin) assessed as residual activity at 10 uM relative to control
[20] = biological target: Tyrosine-protein kinase Fyn (Homo sapiens) (UniProt P06241); assay: Inhibition of human Fyn assessed as residual activity at 1 uM relative to control
[21] = biological target: Serine/threonine-protein kinase PLK1 (Homo sapiens) (UniProt P53350); assay: Inhibition of human Plk1 assessed as residual activity at 1 uM relative to control
[22] = biological target: Mitogen-activated protein kinase 9 (Homo sapiens) (UniProt P45984); assay: Inhibition of human JNK2alpha2 assessed as residual activity at 1 uM relative to control
[23] = biological target: Homeodomain-interacting protein kinase 2 (Homo sapiens) (UniProt Q9H2X6); assay: Inhibition of human HIPK2 assessed as residual activity at 1 uM relative to control
[24] = biological target: Serine/threonine-protein kinase pim-3 (Homo sapiens) (UniProt Q86V86); assay: Inhibition of human Pim-3 assessed as residual activity at 1 uM relative to control
[25] = Antiproliferative activity against human OVCAR4 cells after 3 days by sulforhodamine B assay; format: functional; details: OVCAR-4, 72 h; outline: as §1
[26] = biological target: Serine/threonine-protein kinase 17A (Homo sapiens) (UniProt Q9UEE5); assay: Inhibition of human DRAK1 assessed as residual activity at 1 uM relative to control
PC-3 = assay: Antiproliferative activity against human PC3 cells after 3 days by sulforhodamine B assay; format: functional; details: PC-3, 72 h; outline: as §1
SN12C = assay: Antiproliferative activity against human SN12C cells after 3 days by sulforhodamine B assay; format: functional; details: 72 h
[27] = Antiproliferative activity against human HOP92 cells after 3 days by sulforhodamine B assay; format: functional; details: HOP-92, 72 h; outline: as §1
[28] = biological target: Mitogen-activated protein kinase 10 (Homo sapiens) (UniProt P53779); assay: Inhibition of human JNK3 assessed as residual activity at 1 uM relative to control
Chain of Mitogen-activated protein kinase 10 (Homo sapiens) (P53779 whole entry): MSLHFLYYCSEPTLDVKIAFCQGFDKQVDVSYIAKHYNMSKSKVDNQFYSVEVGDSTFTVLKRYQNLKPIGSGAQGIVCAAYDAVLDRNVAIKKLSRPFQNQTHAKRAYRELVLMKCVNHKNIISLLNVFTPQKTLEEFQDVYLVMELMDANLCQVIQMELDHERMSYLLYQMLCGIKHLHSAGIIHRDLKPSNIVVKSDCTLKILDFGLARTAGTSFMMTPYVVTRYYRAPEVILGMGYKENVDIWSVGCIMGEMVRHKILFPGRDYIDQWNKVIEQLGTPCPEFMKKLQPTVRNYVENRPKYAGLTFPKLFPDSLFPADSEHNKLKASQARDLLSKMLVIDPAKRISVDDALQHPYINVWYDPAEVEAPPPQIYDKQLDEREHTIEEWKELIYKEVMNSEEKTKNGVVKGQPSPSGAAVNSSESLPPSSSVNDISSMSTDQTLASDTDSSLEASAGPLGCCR

Chain of Glycogen synthase kinase-3 beta (Homo sapiens) (P49841 whole entry, looked up): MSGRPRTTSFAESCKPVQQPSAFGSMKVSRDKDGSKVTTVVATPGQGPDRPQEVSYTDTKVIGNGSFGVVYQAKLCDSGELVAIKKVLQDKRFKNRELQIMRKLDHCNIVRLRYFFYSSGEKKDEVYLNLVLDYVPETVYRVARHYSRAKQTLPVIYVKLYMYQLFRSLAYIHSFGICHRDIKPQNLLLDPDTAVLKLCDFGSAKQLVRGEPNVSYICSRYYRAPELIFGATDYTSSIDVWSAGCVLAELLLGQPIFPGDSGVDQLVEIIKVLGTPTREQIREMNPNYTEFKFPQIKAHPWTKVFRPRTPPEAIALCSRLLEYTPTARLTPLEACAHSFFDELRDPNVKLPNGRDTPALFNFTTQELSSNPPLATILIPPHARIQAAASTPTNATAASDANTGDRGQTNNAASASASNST
Chain of Ephrin type-A receptor 8 (Homo sapiens) (P29322 whole entry): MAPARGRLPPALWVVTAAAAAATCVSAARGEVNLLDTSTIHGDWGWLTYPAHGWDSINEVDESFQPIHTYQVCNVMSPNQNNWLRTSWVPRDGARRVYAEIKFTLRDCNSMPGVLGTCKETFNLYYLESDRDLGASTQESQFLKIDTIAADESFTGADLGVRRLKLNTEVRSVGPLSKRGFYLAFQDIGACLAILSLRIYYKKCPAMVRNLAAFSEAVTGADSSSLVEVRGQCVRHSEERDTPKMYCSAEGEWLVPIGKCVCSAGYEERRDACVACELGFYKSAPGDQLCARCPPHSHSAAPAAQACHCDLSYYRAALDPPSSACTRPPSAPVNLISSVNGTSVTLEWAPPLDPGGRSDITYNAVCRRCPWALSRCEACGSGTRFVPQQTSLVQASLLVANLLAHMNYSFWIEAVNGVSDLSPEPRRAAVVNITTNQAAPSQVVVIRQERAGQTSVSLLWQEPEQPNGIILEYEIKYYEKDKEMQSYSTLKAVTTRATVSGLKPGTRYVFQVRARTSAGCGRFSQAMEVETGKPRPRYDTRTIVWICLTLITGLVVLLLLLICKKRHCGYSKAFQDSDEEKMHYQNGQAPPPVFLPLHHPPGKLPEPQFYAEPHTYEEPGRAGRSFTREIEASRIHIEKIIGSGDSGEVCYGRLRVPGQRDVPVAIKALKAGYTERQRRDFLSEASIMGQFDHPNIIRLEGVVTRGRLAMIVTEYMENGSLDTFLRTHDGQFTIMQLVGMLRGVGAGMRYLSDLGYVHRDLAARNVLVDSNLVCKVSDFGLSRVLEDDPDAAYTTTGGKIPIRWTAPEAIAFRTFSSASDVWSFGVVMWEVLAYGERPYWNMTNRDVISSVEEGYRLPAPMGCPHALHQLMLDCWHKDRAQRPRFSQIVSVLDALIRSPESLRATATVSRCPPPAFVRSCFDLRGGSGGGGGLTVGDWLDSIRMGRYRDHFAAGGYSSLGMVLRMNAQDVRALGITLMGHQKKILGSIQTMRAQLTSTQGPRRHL
Chain of Tyrosine-protein kinase ABL1 (Homo sapiens) (P00519 whole entry): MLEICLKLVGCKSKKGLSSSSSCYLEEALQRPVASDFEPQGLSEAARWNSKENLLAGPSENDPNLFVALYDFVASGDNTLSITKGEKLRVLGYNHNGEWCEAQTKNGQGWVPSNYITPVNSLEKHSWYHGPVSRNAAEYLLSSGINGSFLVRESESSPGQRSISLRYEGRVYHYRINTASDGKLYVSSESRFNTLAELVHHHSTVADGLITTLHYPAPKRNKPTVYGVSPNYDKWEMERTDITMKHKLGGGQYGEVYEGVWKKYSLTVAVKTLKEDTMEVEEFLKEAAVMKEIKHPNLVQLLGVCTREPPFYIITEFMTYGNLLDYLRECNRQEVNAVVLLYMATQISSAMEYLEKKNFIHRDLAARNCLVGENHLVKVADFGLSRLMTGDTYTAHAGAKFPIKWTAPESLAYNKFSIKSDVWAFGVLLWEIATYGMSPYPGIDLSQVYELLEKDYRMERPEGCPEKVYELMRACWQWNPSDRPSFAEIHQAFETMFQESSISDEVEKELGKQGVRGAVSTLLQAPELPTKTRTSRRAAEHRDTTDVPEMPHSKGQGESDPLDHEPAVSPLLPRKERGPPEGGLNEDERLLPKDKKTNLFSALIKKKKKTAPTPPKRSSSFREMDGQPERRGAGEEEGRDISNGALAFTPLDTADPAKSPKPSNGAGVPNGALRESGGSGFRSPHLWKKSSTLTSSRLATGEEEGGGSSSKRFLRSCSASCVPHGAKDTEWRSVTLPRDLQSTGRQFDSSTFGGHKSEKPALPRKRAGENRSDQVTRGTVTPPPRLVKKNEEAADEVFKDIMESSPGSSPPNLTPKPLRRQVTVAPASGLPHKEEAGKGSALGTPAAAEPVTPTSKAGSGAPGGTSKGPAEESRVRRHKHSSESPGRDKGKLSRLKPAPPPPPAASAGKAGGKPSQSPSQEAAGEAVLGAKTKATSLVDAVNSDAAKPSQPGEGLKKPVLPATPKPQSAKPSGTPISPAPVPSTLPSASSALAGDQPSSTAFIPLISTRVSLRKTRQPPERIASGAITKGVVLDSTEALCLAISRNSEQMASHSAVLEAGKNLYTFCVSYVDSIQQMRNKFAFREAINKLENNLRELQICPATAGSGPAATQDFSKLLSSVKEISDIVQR
Chain of Aurora kinase B (Homo sapiens) (Q96GD4 whole entry): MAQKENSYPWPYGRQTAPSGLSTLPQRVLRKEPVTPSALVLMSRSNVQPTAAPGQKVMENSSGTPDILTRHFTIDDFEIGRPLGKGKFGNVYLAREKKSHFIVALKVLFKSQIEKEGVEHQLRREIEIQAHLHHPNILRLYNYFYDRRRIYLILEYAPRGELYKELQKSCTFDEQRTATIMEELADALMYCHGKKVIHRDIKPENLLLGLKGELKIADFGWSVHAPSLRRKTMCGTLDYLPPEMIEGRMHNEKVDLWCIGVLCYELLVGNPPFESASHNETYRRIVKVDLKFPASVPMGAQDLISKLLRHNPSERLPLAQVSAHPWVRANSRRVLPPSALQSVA
Chain of Serine/threonine-protein kinase PAK 3 (Homo sapiens) (O75914 whole entry, looked up): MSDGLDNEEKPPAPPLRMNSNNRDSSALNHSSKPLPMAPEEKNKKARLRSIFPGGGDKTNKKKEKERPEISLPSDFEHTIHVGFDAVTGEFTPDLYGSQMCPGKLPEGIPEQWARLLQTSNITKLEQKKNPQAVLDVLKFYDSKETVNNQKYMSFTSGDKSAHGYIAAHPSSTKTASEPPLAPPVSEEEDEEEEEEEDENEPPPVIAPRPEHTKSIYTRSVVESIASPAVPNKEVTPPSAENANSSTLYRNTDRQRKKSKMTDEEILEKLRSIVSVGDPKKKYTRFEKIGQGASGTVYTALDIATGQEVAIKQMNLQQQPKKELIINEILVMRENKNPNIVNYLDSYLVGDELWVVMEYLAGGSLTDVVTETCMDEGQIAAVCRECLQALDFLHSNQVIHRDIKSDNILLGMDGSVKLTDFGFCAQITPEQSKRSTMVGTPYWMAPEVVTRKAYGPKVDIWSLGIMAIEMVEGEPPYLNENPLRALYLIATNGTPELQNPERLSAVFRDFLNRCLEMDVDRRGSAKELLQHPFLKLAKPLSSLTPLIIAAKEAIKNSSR
Chain of Ephrin type-A receptor 5 (Homo sapiens) (P54756 whole entry): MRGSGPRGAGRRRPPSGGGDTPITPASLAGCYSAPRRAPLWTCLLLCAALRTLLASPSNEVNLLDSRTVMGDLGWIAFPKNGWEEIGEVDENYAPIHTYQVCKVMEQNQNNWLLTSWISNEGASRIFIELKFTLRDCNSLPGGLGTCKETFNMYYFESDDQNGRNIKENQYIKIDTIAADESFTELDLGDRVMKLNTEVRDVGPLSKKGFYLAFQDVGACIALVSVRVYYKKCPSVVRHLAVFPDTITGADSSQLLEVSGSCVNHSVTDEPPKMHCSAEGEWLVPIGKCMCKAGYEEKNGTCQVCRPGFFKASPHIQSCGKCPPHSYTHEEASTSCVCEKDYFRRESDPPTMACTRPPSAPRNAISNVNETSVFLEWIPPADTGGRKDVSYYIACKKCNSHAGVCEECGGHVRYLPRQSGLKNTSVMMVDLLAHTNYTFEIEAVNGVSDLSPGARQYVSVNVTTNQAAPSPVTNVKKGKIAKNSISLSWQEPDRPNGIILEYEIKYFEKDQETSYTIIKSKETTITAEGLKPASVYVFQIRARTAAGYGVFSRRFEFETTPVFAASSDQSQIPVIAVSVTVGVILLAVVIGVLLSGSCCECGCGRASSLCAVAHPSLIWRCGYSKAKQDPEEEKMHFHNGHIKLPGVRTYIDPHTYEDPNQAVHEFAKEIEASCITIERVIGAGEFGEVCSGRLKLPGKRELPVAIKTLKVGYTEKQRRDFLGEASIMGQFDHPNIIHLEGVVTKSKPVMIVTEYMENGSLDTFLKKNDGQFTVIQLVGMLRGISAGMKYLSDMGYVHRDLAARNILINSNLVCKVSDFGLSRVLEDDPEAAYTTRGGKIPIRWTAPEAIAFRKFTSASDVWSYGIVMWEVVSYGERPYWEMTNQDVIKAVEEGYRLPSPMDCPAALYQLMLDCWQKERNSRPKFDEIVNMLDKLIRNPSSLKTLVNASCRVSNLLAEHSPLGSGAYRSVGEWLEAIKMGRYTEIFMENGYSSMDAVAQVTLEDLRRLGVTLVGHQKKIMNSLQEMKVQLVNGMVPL

O=C1Nc2ncccc2/C1=C1/Nc2ncccc2C1=O
GI50 (NCI-H460): 307 nM
Activity [1]: 102%
Activity [2]: 76%
Activity [3]: 114%
Activity (MCF7): 21.66%
GI50 (BT-549): 1600 nM
GI50 [4]: 1070 nM
GI50 (MDA-MB-468): 1140 nM
Activity [5]: 85%
Activity [6]: 94%
Activity [7]: 61%
Activity [8]: 95%
Activity [9]: 113%
Activity [10]: 92%
Activity [11]: 142%
Activity [12]: 95%
Activity [13]: 92%
Activity [14]: 93%
Activity [15]: 96%
Activity [16]: 118%
Activity [17]: 125%
Activity [18]: 111%
Activity [19]: 88%
Activity [20]: 124%
Activity [21]: 101%
Activity [22]: 101%
Activity [23]: 115%
Activity [24]: 74%
GI50 [25]: 1090 nM
Activity [26]: 99%
GI50 (PC-3): 2020 nM
GI50 (SN12C): 1410 nM
GI50 [27]: 3040 nM
Activity [28]: 120%
